# In the library only some 1.6% were active in any assay of this set; here they are far more common.
# proCasp7 act – counter-screen for procaspase-3 activators: activators of human procaspase-7; recombinant procaspase-7, Ac-DEVD-pNA absorbance 405 nm; D23A/D198A/D206A triple mutant, cannot self-cleave; scale: DMSO 0, 5 µM enzyme 100; 0.093% of 330,000 active; P55210; AID 463210; activation, % at 8.5 µM;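 active = percent activation above the screen-wide mean plus 3 SD, cut at about 25% in these data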
#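 System: Uncleavable procaspase-7 mutant enzyme; Amount: 2 µM procaspase-7 mutant as dispensed; Schedule: 1 h compound preincubation, 2 h substrate cleavage, 25 °C; Measured by: 405 nm absorbance of p-nitroaniline; Evaluation: percent activation from buffer-corrected 0–120 min absorbance change; Control set: low DMSO alone, high DMSO plus 5 µM PC-7.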
# proCasp3 act – activators of human procaspase-3 | 0.11% of 330,000 active | activation, % at 8.5 µM | P42574 | recombinant procaspase-3 D3A, Ac-DEVD-pNA absorbance 405 nm;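 active = activation above the mean of all tested compounds plus 3 SD, cut at about 21% in these data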;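 note: 0% = DMSO alone and 100% = DMSO wells spiked with extra 5 µM PC-3 D3A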
# Target sequence (P42574 whole entry D9A/D28A/D175A): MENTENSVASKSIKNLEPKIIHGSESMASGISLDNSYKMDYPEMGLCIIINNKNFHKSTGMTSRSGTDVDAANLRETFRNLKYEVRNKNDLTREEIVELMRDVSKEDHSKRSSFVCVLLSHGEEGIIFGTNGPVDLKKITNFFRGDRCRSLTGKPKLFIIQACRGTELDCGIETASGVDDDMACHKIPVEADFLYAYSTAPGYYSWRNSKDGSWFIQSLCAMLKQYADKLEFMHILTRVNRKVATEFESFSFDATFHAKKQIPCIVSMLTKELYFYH
#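 Technique: 405 nm absorbance of p-nitroaniline, reads at 0 and 120 min; Test system: Procaspase-3 D3A mutant; Incubation: 1 h enzyme-compound preincubation, then 2 h substrate reaction, 25 °C; Repeats: singlicate, each compound tested once; Benchmarks: low control DMSO wells, high control DMSO plus 5 µM PC-3 D3A.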
# proKLK7 act – activates the human kallikrein-7 zymogen; 0.9% of 370,000 active; AID 652039; purified proKLK7, EDANS-DABCYL substrate fluorescence; 100% is mature enzyme control, 0% vehicle; P49862; activation, % at 7 µM;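 active = activation above the mean of all tested compounds plus 3 SD, computed per campaign excluding outliers beyond control limits, cut at about 13% in these data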
# Target sequence (P49862 whole entry, looked up): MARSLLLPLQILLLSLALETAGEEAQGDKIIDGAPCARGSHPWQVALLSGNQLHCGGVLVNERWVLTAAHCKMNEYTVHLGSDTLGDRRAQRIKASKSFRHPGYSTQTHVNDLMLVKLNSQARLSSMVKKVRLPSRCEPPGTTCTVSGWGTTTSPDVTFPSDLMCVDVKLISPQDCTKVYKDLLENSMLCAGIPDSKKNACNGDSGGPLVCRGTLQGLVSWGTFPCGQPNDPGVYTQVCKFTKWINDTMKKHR
# Neddylation inh – inhibitors of human cullin neddylation; P61081+Q13564; TR-FRET cullin neddylation, biochemical; calls only at 25 µM; 0.58% of 360,000 active; in the data active = inhibition above about 36%
# procasp7 triplic – activates human procaspase-7, counter-screen for procaspase-3 activators | shares compounds with proCasp3 act | activation, % at 8.5 µM | AID 488941 | recombinant procaspase-7, Ac-DEVD-pNA absorbance; asp23/198/206-to-Ala mutant, cannot self-cleave | 210 tested, under 10 active;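 active = mean activation above a set limit taken from an earlier procaspase-7 screen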;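 note: 0% = DMSO wells and 100% = DMSO plus 5 µM procaspase-7 enzyme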
# procasp3 conf – confirmation of human procaspase-3 activators. shares compounds with proCasp3 act. recombinant PC-3 D3A, Ac-DEVD-pNA absorbance 405 nm; 100% is higher-enzyme control. activation, % at 8.5 µM. 10% of 210 active;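 active = mean activation above a set limit carried over from the earlier primary screen, cut at about 22% in these data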
# Active calls of the source: *; i = inactive; . = not tested or not shown; + = active, no number.
SMILES,proCasp7 act,proCasp3 act,proKLK7 act,Neddylation inh,procasp7 triplic,procasp3 conf
CCOC(=O)CNC(=O)CSc1nnc(NC(=O)c2ccc(S(=O)(=O)N3CCOCC3)cc2)s1,5,10,0,i,.,.
COc1ccc(-c2cc3ccccc3n2CC(O)CN2CCC(C)CC2)cc1 (stereo not given),-3,-4,0,i,.,.
COc1cc2sc3ccc(C#CC4(O)CCCCC4)cc3c(=O)c2cc1OC,25,70*,-1,i,-22,-13
O=P(O)(O)c1cc(-c2ccccc2)oc1-c1ccccc1,2,-6,0,+,.,.
Nc1nccc(/C=C/c2c(Cl)cccc2Cl)n1,8,5,4,i,.,.
O=C(NN1C(=O)C2C3C=CC(C3)C2C1=O)c1cccc(Cl)c1 (stereo not given),-8,24*,-1,i,4,3
COc1ccc(C2CC(c3ccccc3C(F)(F)F)=NN2c2ccc(S(N)(=O)=O)cc2)cc1 (stereo not given),24,35*,-290,.,-20,-14
CCc1nnc(NC(=O)c2cccc(S(=O)(=O)N(C)c3ccccc3)c2)s1,5,-2,0,i,.,.
OCCOc1cccc(CN2CCC(CO)(CCOc3ccccc3)CC2)c1,6,25*,0,i,2,5
CN(C)c1ccc(C=c2c3ccccc3n3c2c2ccccc2[n+]3C)cc1,.,.,0,+,.,.
O=C(CSc1nnc(-c2cccnc2)n1-c1ccc(Cl)cc1)Nc1ccccc1-c1ccccc1,.,.,1,.,.,.
Cc1ccc(N2CCN(CC(O)COc3ccccc3)CC2)cc1 (stereo not given),6,28*,1,i,3,2
O=C(N/N=C/c1ccc(O)cc1O)c1ccc(CN2C(=O)c3cccc4cccc2c34)cc1,24,23*,-14,.,12,21
Cc1ccc(S(=O)(=O)CC(=O)Nc2cccc(C)n2)cc1,5,23*,0,i,2,5
COc1ccccc1NC(=O)C(=O)c1cn(CC(=O)N2CCOCC2)c2ccccc12,2,22*,0,i,3,3
Brc1ccc(-c2nn3c(-c4ccco4)nnc3s2)o1,-4,23*,0,i,-17,-12
COc1ccc(/C=C(\C)C(=O)c2c(C)cc(C)[nH]c2=O)cc1,-2,-6,0,i,.,.
Cc1sc2ncnc(SCC(=O)Nc3ccc(S(=O)(=O)N4CCOCC4)cc3)c2c1C,4,23*,0,i,0,2
CCCCc1c(-c2ccccc2OC)ncn1Cc1cc(F)ccc1F,.,.,0,.,.,.
O=S(=O)(CCc1ccncc1)C1Cc2cccc3cccc1c23 (stereo not given),-9,-15,-3,i,.,.
Cc1cccc(N2CCN(C(=O)c3c(C)nn(Cc4ccccc4Cl)c3C)CC2)c1C,7,55*,0,i,0,3
Cc1cccc(C(=O)NC2CCN(CC(=O)NCc3ccccc3F)CC2)c1,10,10,0,i,.,.
Cc1ccc(C(=O)c2oc3ccccc3c2NC(=O)c2cc(-c3ccccc3O)n[nH]2)cc1,-4,7,-1,.,.,.
C=C(C)CSc1nnc2n(N)c(=O)c3ccccc3n12,5,22*,-1,i,0,4
CC(=O)Nn1cc2c(c1-c1ccccc1)c(=O)n(C)c(=O)n2C,4,-4,0,i,.,.
SMILES,proCasp7 act,proCasp3 act,proKLK7 act,Neddylation inh,procasp7 triplic,procasp3 conf
Cc1cc2nc(-c3ccc(=O)[nH]c3)n(C)c2cc1C,.,.,0,i,.,.
COc1ccccc1CNS(=O)(=O)c1c(C)nc2scc(C)n2c1=O,2,2,6,i,.,.
O=C(NC12CC3CC(CC(C3)C1)C2)N(Cc1ccccc1)Cc1ccncc1,7,59*,1,i,4,7
Cc1ccc(S(=O)(=O)N2CC(=O)N3CCN(CCN)C3C2)cc1 (stereo not given),3,6,0,i,.,.
O=C(c1cnn(-c2ccccc2)c1)c1cc(F)ccc1O,-6,-2,0,i,.,.
O=C(NCCc1ccccc1)OCc1cn(Cc2ccccc2C(F)(F)F)nn1,.,.,0,.,.,.
O=c1c(O)c(-c2cccs2)oc2ccccc12,15,27*,-25,i,1,5
OC[C@@H]1[C@@H](c2ccc(Cl)cc2)C(c2ccccc2)=NN1c1ccccc1,20,22*,-130,.,-21,-12
CC(=O)OC[C@H]1O[C@@H](Oc2cc(O)cc3oc(-c4ccc(O)cc4)cc(=O)c23)[C@H](O[C@@H]2O[C@@H](C)[C@H](O)[C@@H](O)[C@H]2O)[C@@H](O)[C@@H]1O,22,11,-53,+,.,.
Cc1c(C)n2c(SCC(=O)N3CCCCCC3)nnc2[nH]c1=O,9,23*,0,i,1,3
CCN(CC)C(=O)c1sc2nc(-c3ccccn3)[nH]c(=O)c2c1C,-21,-15,-24,i,.,.
COc1ccc(S(=O)(=O)N2CCC(C(=O)NCc3cccnc3)CC2)cc1Cl,7,4,0,i,.,.
CCOc1ccc(-c2cc3cc(OC)c(OC)cc3c(C)n2)cc1,9,3,-3,i,.,.
CCn1cc(C(=O)NCCC(C)C)c(=O)c2cc(F)c(N3CCN(C)CC3)cc21,6,2,2,+,.,.
Cc1nc(SCC(=O)Nc2nc3ccccc3s2)c(C#N)c(C)c1C,-3,29*,-1,i,-14,-7
CN(C)/C=N/c1nc2nccc(-c3ccc(F)cc3)n2n1,-4,-8,12,.,.,.
COC(=O)[C@]12C[C@H](CC(=O)N3CCN(C(=O)c4ccco4)CC3)C(=O)N(CCc3ccc(OC)c(OC)c3)C1=C[C@H](C(C)(C)C)O[C@@H]2C,.,.,0,.,.,.
N#Cc1cc(S(=O)(=O)c2ccc(Cl)cc2)c(N)[nH]c1=O,21,23*,0,.,-20,-15
N=c1oc2ccccc2cc1-c1nc(-c2ccccc2)cs1,21,43*,-20,i,-21,-15
CCCn1c2ccccc2c2nnc(SCC(=O)Nc3nnc(CC(=O)OCC)s3)nc21,8,84*,0,i,3,4
CNc1ccccc1C(=O)OCC(C)=O,22,22*,.,.,17,24*
COC(=O)C1=C(NC(=O)c2cccc(OC)c2)CCS1,25,29*,.,i,2,8
CC(=O)Nc1nc(C)c(C(C)=O)s1,-12,25*,0,i,4,4
COCCn1c(N)c(C(=O)NCc2cccs2)c2nc3ccccc3nc21,-1,64*,-56,.,-21,-16
COC(=O)[C@H]1C[C@@]2(n3ccc4ccccc43)c3ccccc3N(S(=O)(=O)c3ccccc3)[C@H]2N1,.,.,1,.,.,.
O=C(O)C1C2C=CC3(CN(C/C=C/c4ccccc4)C(=O)C13)O2 (stereo not given),6,-1,0,i,.,.
